{"source": "ChEMBL document CHEMBL5042480", "about": "“3CL Protease Inhibitors with an Electrophilic Arylketone Moiety as Anti-SARS-CoV-2 Agents” (J Med Chem, 2022)", "key": {"[1]": {"experiment": "Total clearance in overnight-fasted Wistar rat at 0.1 mg/kg, iv measured upto 7 hrs by quadrupole mass spectrometry coupled UFLC analysis", "type": "ADME, organism-based", "conditions": "in vivo", "in_short": "(§1)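 Conscious, freely moving male Wistar rats received compound in saline at 4 mL/kg, either i.v. via jugular vein at 0.1 mg/kg or by oral gavage at 0.5 mg/kg. Cannula blood was sampled up to 7 h and plasma measured by LC-MS/MS. Analysis was noncompartmental (trapezoidal AUC); Cmax and tmax were taken as observed, and t1/2 from log-linear terminal regression over at least 3 points. Mean ± SD, n = 5.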"}, "[2]": {"experiment": "Drug metabolism in human hepatocytes assessed as amide hydrolysis mediated HC-5 metabolite formation at 10 uM incubated upto 2 hrs by LC/UV/MS analysis", "type": "ADME, cell-based, Hepatocyte", "in_short": "(§2)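 Hepatocytes were suspended at 6 × 10^5 viable cells/mL in KHB buffer and given compound at 10 μM. Incubation was 0 and 2 h at 37 °C under 5% CO2, stopped with acetonitrile. After centrifugation, supernatant metabolites were analysed by LC/UV/MS.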"}, "[3]": {"target": "Cytochrome P450 2D6 (Homo sapiens, UniProt P10635)", "sequence (P10635 whole entry)": "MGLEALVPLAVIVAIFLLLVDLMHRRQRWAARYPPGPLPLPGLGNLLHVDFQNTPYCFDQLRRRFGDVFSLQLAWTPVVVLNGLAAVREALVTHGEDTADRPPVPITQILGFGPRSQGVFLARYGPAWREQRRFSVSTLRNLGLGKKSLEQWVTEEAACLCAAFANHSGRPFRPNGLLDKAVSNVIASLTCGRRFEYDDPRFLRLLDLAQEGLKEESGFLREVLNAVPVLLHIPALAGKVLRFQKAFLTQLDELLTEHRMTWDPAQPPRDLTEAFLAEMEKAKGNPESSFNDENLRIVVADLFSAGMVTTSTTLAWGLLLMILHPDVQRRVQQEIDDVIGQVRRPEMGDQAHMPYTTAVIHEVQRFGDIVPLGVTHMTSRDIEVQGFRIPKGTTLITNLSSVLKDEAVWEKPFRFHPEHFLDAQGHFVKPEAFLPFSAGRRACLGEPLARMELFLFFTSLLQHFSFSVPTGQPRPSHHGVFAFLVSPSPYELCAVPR", "experiment": "Inhibition of CYP2D6 in human liver microsome at 10 uM", "type": "toxicity", "conditions": "microsomes", "in_short": "(§3)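 Human liver microsomes (0.1 mg protein/mL) were mixed with compound at 10 μM and probe substrates in phosphate buffer pH 7.4: tacrine (CYP1A2), paclitaxel (2C8), tolbutamide (2C9), dextromethorphan (2D6) and midazolam (3A4). Reactions were started with an NADPH-generating system, run 10 min at 37 °C and stopped with acetonitrile. Metabolites were measured by LC/MS/MS and activity expressed as % remaining versus the no-inhibitor control.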"}, "[4]": {"experiment": "Oral bioavailability in overnight-fasted Wistar rat at 0.5 mg/kg and measured upto 7 hrs by quadrupole mass spectrometry coupled UFLC analysis", "type": "ADME, organism-based", "conditions": "in vivo", "in_short": "as §1"}, "[5]": {"experiment": "AUC (0 to 7 hrs) in overnight-fasted Wistar rat at 0.5 mg/kg, po measured upto 7 hrs by quadrupole mass spectrometry coupled UFLC analysis", "type": "ADME, organism-based", "parameters": "route oral, dose 0.5 mg/kg, time <=7", "conditions": "in vivo", "in_short": "(§4)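 Male Wistar rats, conscious and unrestrained, were given the compound in saline at 4 mL/kg, either as an i.v. bolus via the left jugular vein or by oral gavage. Heparinized blood was drawn from a cannula at set times up to 7 h and the plasma analysed by LC-MS/MS. AUC0–7 and AUC0–∞ came from noncompartmental trapezoidal analysis; mean ± SD, n = 5.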"}, "[6]": {"experiment": "Drug metabolism in human hepatocytes assessed as CYP450-catalysed oxidative pathway mediated metabolite formation at 10 uM incubated upto 2 hrs by LC/UV/MS analysis", "type": "ADME, cell-based, Hepatocyte", "in_short": "as §2"}, "[7]": {"target": "Cytochrome P450 2C9 (Homo sapiens, UniProt P11712)", "sequence (P11712 whole entry)": "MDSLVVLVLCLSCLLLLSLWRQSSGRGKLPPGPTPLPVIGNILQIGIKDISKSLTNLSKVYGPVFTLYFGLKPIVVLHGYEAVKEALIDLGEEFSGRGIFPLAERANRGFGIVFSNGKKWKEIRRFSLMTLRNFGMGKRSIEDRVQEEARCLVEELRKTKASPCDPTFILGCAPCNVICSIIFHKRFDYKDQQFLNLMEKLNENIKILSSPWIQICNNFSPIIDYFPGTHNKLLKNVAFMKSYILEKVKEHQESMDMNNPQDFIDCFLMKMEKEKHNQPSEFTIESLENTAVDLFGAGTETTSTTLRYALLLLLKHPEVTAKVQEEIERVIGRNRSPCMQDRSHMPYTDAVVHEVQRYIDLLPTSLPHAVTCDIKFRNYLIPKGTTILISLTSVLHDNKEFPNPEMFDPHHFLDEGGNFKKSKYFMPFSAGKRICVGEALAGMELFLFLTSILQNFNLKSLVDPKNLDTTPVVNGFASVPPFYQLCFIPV", "experiment": "Inhibition of CYP2C9 in human liver microsome at 10 uM", "type": "toxicity", "conditions": "microsomes", "in_short": "as §3"}, "[8]": {"target": "Cytochrome P450 3A4 (Homo sapiens, UniProt P08684)", "sequence (P08684 whole entry)": "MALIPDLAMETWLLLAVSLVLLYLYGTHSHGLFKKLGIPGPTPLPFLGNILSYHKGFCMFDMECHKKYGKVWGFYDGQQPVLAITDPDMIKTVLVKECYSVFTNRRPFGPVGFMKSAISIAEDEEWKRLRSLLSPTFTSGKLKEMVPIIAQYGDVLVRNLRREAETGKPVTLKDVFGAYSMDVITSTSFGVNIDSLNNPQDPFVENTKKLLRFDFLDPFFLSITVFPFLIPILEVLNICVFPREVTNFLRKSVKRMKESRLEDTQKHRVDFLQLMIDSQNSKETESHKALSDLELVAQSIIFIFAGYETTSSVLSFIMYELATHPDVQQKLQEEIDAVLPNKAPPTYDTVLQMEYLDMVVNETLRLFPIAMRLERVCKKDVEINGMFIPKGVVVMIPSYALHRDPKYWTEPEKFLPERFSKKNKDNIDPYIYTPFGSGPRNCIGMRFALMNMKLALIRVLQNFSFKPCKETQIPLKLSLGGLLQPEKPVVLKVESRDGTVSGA", "experiment": "Inhibition of CYP3A4 in human liver microsome at 10 uM", "type": "toxicity", "conditions": "microsomes", "in_short": "as §3"}, "[9]": {"experiment": "Volume of distribution in overnight-fasted Wistar rat at 0.1 mg/kg, iv measured upto 7 hrs by quadrupole mass spectrometry coupled UFLC analysis", "type": "ADME, organism-based", "conditions": "in vivo", "in_short": "as §1"}, "[10]": {"experiment": "Apparent permeability in human Caco-2 monolayer cells at 1 uM and measured upto 120 mins by LC-MS/MS analysis", "type": "ADME, cell-based", "in_short": "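Caco-2 monolayers were grown 21 days on 3.0 μm-pore inserts. They were preincubated 30 min at 37 °C in HBSS with 10 mM HEPES, pH 7.4, and TEER was checked before and after. Transport of compound at 1 μM was run at 37 °C, quantified by LC-MS/MS, and converted to apparent permeability.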"}, "[11]": {"experiment": "Protein binding in rat plasma incubated for 6 hrs by quadrupole mass spectrometry coupled UFLC analysis", "type": "ADME, cell-free", "conditions": "read-out: PPB"}, "[12]": {"experiment": "MRT (total) in overnight-fasted Wistar rat at 0.1 mg/kg, iv measured upto 7 hrs by quadrupole mass spectrometry coupled UFLC analysis", "type": "ADME, organism-based", "conditions": "in vivo", "in_short": "as §1"}, "[13]": {"experiment": "AUC (0 to infinity) in overnight-fasted Wistar rat at 0.5 mg/kg, po measured upto 7 hrs by quadrupole mass spectrometry coupled UFLC analysis", "type": "ADME, organism-based", "parameters": "route oral, dose 0.5 mg/kg, time <=7", "conditions": "in vivo", "in_short": "as §4"}, "[14]": {"target": "Voltage-gated inwardly rectifying potassium channel KCNH2 (Homo sapiens, UniProt Q12809)", "sequence (Q12809 whole entry)": "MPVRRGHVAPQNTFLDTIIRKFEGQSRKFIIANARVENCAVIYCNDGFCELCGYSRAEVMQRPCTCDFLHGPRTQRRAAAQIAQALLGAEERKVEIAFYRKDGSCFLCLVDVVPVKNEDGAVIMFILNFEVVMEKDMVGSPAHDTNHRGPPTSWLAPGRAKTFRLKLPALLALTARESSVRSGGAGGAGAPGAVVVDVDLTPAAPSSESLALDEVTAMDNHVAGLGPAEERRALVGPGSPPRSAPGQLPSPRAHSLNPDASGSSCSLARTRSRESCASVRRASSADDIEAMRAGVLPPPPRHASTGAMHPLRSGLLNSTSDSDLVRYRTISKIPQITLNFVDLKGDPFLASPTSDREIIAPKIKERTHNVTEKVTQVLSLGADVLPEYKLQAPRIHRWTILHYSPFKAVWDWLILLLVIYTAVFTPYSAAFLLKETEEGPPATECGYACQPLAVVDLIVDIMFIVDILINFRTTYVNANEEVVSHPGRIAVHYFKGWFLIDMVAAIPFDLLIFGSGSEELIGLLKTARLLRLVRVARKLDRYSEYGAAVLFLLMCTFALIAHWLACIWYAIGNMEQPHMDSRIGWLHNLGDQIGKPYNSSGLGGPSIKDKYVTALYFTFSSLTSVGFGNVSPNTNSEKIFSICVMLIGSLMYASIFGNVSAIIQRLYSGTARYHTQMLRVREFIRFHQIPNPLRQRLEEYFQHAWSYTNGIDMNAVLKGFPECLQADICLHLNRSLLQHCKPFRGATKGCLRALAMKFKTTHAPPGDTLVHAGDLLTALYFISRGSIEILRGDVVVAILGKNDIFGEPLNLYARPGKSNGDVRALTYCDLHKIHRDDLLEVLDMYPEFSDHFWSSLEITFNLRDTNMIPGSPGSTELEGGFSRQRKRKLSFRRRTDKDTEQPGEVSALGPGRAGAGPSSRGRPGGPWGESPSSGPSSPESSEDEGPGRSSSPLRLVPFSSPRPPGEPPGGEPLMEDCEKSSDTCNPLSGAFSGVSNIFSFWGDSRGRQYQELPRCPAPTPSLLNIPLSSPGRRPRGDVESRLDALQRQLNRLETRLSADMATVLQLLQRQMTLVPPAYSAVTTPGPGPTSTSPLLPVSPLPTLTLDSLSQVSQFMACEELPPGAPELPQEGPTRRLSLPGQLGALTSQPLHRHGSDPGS", "experiment": "Inhibition of hERG expressed in CHO cells at > 100 uM by whole-cell patch-clamp voltage-clamp method", "type": "toxicity, cell-based", "in_short": "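hERG tail current was recorded by automated whole-cell patch clamp in CHO cells stably expressing hERG at room temperature. The pulse was +40 mV for 500 ms, then a ramp to −80 mV, repeated every 5 s. Compound was applied cumulatively at 5 min intervals. Verapamil served as positive control and DMSO as vehicle.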"}, "[15]": {"experiment": "Drug metabolism in rat hepatocytes assessed as amide hydrolysis mediated HC-7 metabolite formation at 10 uM incubated upto 2 hrs by LC/UV/MS analysis", "type": "ADME, cell-based, Hepatocyte", "in_short": "as §2"}, "[16]": {"experiment": "Drug metabolism in rat hepatocytes assessed as amide hydrolysis mediated HC-6 metabolite formation at 10 uM incubated upto 2 hrs by LC/UV/MS analysis", "type": "ADME, cell-based, Hepatocyte", "in_short": "as §2"}, "[17]": {"test_system": "SARS-CoV-2", "experiment": "Antiviral activity against SARS coronavirus 2 infected in African green monkey VeroE6/TMPRSS2 cells upto 10 uM in presence of MDR-1 inhibitor CP-100356 measured after 24 hrs post-infection by qRT-PCR analysis", "type": "functional, organism-based", "conditions": "Severe acute respiratory syndrome coronavirus 2; Vero; dose microM <=10, time 24.0 hrs"}, "[18]": {"test_system": "TK6", "experiment": "Mutagenicity against human TK6 cells assessed as induction of micronuclei formation by Micro-flow assay", "type": "toxicity, cell-based", "in_short": "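Human TK6 lymphoblastoid cells were treated either 3 h with 1% S9 followed by 21 h recovery, or continuously for 24 h without S9, at 37 °C under 5% CO2. Relative population doubling was used for cytotoxicity. Positive controls were cyclophosphamide and mitomycin C.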"}, "[19]": {"experiment": "Tmax in overnight-fasted Wistar rat at 0.5 mg/kg, po measured upto 7 hrs by quadrupole mass spectrometry coupled UFLC analysis", "type": "ADME, organism-based", "conditions": "in vivo", "in_short": "as §1"}, "[20]": {"experiment": "Apparent total clearance in overnight-fasted Wistar rat at 0.5 mg/kg, po measured upto 7 hrs by quadrupole mass spectrometry coupled UFLC analysis", "type": "ADME, organism-based", "conditions": "in vivo, read-out: CLt/F (converted)", "in_short": "as §1"}}, "note": "The source made the active and inactive calls. The rule behind the calls is not given here.", "data": [{"smiles": "COc1cccc2[nH]c(C(=O)N[C@@H](CC(C)C)C(=O)N[C@@H](C[C@@H]3CCNC3=O)C(=O)c3nc4ccccc4s3)cc12", "values": [{"measurement": "clearance", "setting": "[1]", "value": 107, "unit": "mL/min/kg"}, {"measurement": "Drug metabolism", "setting": "[2]", "value": "Metabolite_Detected"}, {"measurement": "inhibition (INH)", "setting": "[3]", "value": "Active"}, {"measurement": "bioavailability", "setting": "[4]", "value": 3.55, "unit": "%"}, {"measurement": "AUC(0-t)", "setting": "[5]", "value": 1.59, "unit": "ng·h/mL"}, {"measurement": "Drug metabolism", "setting": "[6]", "value": "Metabolite_Detected"}, {"measurement": "inhibition (INH)", "setting": "[7]", "value": "Not Active"}, {"measurement": "inhibition (INH)", "setting": "[8]", "value": "Not Active"}, {"measurement": "Vd", "setting": "[9]", "value": 3.51, "unit": "L/kg"}, {"measurement": "Papp at 2 h, 1 µM", "setting": "[10]", "value": 18.9, "unit": "×10⁻⁶ cm/s"}, {"measurement": "fraction unbound at 6 h", "setting": "[11]", "value": 0.01}, {"measurement": "MRT", "setting": "[12]", "value": 29.6, "unit": "min"}, {"measurement": "AUC(0-inf)", "setting": "[13]", "value": 3.49, "unit": "ng·h/mL"}, {"measurement": "inhibition (INH)", "setting": "[14]", "value": "Not Active"}, {"measurement": "Drug metabolism", "setting": "[15]", "value": "Metabolite_Detected"}, {"measurement": "Drug metabolism", "setting": "[16]", "value": "Metabolite_Detected"}, {"measurement": "Activity", "setting": "[17]", "value": "Active"}, {"measurement": "Activity", "setting": "[18]", "value": "Non-Toxic"}, {"measurement": "Tmax", "setting": "[19]", "value": 21, "unit": "min"}, {"measurement": "CL/F", "setting": "[20]", "value": 2650, "unit": "mL/min/kg"}]}]}
